High-throughput results from PubChem.
E-sel inducer: induces E-selectin expression in human endothelial cells | HUVEC E-selectin immunofluorescence imaging; normalized: neutral wells 0, TNF-alpha wells 100 | activation, % at 7.58 µM | 260,000 compounds, 0.37% hits | AID 686992;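 active means mean E-selectin-positive cell signal at least 10% of the positive control, reached in at least 60% of replicates, without over 20% cell loss; inconclusive means no rule given, readout overlaps actives, possibly toxicity-flagged; inactive means the rest, including those meeting only one limit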
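Assay system: HUVEC, human umbilical vein endothelial cells / Amount: 3,000 HUVEC/well / Controls: TNF-alpha positive control, DMSO neutral control / Compound dosing: single concentration / Medium: EGM-2 over gelatin coat / Evaluation: percent E-selectin-positive cells / Signal: immunofluorescence imaging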
SIRT5 inh: blocks human SIRT5 desuccinylation of peptide | Q9NXA8 | Purified SirT5, succinyl-peptide AMC, trypsin-coupled fluorescence | inhibition, % at 15 µM | 330,000 compounds, 1.1% hits; in the data active means inhibition above about 15%; inconclusive means no clear call, values can overlap the other calls
Target sequence (Q9NXA8 whole entry, looked up): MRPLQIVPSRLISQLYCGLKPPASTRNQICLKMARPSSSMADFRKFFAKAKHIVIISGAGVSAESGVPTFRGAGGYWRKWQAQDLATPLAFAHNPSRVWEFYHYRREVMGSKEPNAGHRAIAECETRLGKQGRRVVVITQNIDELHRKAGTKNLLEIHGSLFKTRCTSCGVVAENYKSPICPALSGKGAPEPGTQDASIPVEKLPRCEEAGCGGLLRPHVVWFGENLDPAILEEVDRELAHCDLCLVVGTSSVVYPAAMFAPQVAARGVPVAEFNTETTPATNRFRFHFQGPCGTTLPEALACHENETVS
C2C12 statin: protects C2C12 myotubes from simvastatin toxicity; ATP luminescence, 48 h; scaled: DMSO 0, geranylgeraniol control 100; rescue of ATP level, % at 7.49 µM; 330,000 compounds, 0.78% hits;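 active means mean ATP rescue above about 67%, or every replicate alone reaching that limit, limit read from the data, passing the limit was not always enough; inconclusive means no clear call, values can overlap the other calls; inactive means mean under the limit and some replicate under it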;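 further: myotubes were challenged with 10 µM simvastatin during compound exposure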
Ecoli rRNA inh: inhibits bacterial ribosomal RNA function over humanized ribosomes; GFP signal change (wild-type ribosome), % (test concentration not listed); AID 720706; E. coli WT GFP vs humanized-ribosome RFP mutants, fluorescence, 24 h; stronger effect = lower value; DMSO median 0, no signal -100; 350,000 compounds, 1.6% hits;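 active means significant combined selectivity score with lowered wild-type GFP, culture density cut under 30%, mutant RFP and density less affected; inactive means any of these conditions unmet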
FGF22 binding: binders of recombinant human FGF22 by thermal shift | Q9HCT0 | SYPRO orange fluorescence; percent of sucrose octasulfate shift, DMSO zero | activity (Tm shift, normalised), % at 9.99 µM | 340,000 compounds, 1.5% hits;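 active means mean Tm shift, scaled 0 neutral to 100 positive control, at about 1.3% or above, every replicate too, limit read from the data; inconclusive means no clear call, values can overlap the other calls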
Target sequence (Q9HCT0 whole entry, looked up): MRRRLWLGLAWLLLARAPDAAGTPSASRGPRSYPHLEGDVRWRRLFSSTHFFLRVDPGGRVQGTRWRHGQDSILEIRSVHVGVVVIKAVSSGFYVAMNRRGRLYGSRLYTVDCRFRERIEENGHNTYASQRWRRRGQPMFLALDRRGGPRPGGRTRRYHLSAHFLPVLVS
FN deposition inh: fibronectin deposition inhibition; 350,000 compounds, 0.086% hits; AID 743247; inhibition, % at 12.6 µM; AH1F fibroblasts, Alexa488-fibronectin deposition fluorescence, overnight;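 active means mean inhibition across replicates of 30% or more, regardless of how many single replicates reach that level; inconclusive means mean under 30% yet at least half of replicates reach 30%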;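 further: positive control wells lacked labelled fibronectin entirely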
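Material – AH1F fibroblast monolayer, labelled fibronectin deposition · Reagent – labelled fibronectin 24 nM · Timing – 1 h adhesion, overnight exposure · Measured by – fluorescence at 485 nm excitation, 525 nm emission · Read-out – inhibition of fibronectin deposition signal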
HepG2 tox: HepG2 cell cytotoxicity; activity change, negative = cytotoxicity, unspecified at 26 µM; HepG2 viability, ATP luminescence, 72 h; shares compounds with Ecoli rRNA inh; 30 tested, under 10 active;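 active means compounds whose fitted half-maximal signal-loss concentration is at most twice their highest valid dose; inconclusive means flat curve with 30 to 70% signal loss, or poor fit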
AID977621: growth inhibition of wild-type GFP E. coli, dose response, H69 mutant RFP, cherry-pick; shares compounds with Ecoli rRNA inh; E. coli wild-type GFP strain growth, fluorescence, 24 h; activity change, negative = inhibition at 50 µM; 1,900 tested, under 10 active; AID 977621;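 active means Wild-type ribosome reporter drop at least double the humanized mutant ribosome reporter drop, growth loss under a set limit; inconclusive means no clear call, values can overlap the other calls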;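 further: wild-type GFP and H69 mutant RFP strains grown together 50/50 in each well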
AID977628: E. coli growth inhibition, wild-type GFP versus h24 humanized RFP strain, dose response, h24 mutant RFP vs wild-type GFP, cherry-pick; shares compounds with Ecoli rRNA inh; E. coli WT GFP strain growth, fluorescence, 24 h; activity change, negative = inhibition at 50 µM; 1,900 tested, under 10 active; AID 977628;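 active means compound lowering the normal-ribosome reporter at least twice as much as the humanized-ribosome reporter, growth loss under a set limit; inconclusive means no clear call, values can overlap the other calls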;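 further: wild-type GFP and h24 humanized RFP strains co-cultured 1 to 1 per well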
* marks the source's active call; other numbers are inactive results; ? = inconclusive; / = no result shown; ! = a repeat was not active. Hits are enriched below; roughly 4% of the tested compounds scored in any of these assays.

SMILES	E-sel inducer	SIRT5 inh	C2C12 statin	Ecoli rRNA inh	FGF22 binding	FN deposition inh	AID977621	AID977628	others
COC(C(=O)Nc1ccnn1C1CCN(Cc2ccc(Cl)s2)CC1)c1ccccc1 (stereo not given)	/	-7	-1	-22*	0	-1	-4.8	-9.8
Cc1ccc(Cl)cc1N1CCN(C(=O)c2ccc3nc[nH]c3c2)CC1	1	1	-3	-45*	0	1	-17	/
Cc1ccc(-c2ccc3c(c2)O[C@@H](CN(C)Cc2cccnc2)[C@H](C)CN([C@H](C)CO)S3(=O)=O)cc1	0	6	-45	-18	0	2	/	/
C[C@@H]1CN([C@@H](C)CO)S(=O)(=O)c2ccc(C#C[C@@H](C)O)cc2O[C@H]1CN(C)C(=O)C1CC1	0	0	-5	3	0	-2	/	/
COCCOC(=O)N1C(=O)[C@@]2(c3cc(C#Cc4ccc(OC)cc4)ccc31)[C@H](C(=O)N1CCN(c3ncccn3)CC1)[C@H]1C(=O)O[C@H](c3ccccc3)[C@H](c3ccccc3)N1[C@@H]2c1ccccc1OCCO	/	13	/	/	0	/	/	/
Nc1ccc(C(=O)OCCc2ccccc2)cc1	0	/	-5	-30*	0	0	-9	-4.7
COc1cc2cc(C(=O)Nc3ccc4c(c3)OCCO4)[nH]c2cc1OC	/	2	-10	-21*	0	-4	-3.5	-11
C=CCN(CC(O)c1cccc([N+](=O)[O-])c1)C(C)CCc1ccccc1 (stereo not given)	0	-8	/	-21*	0	-2	?	/
CCN(c1ccccc1)S(=O)(=O)c1ccc(Cl)c(C(=O)NCc2ccco2)c1	/	2	1	-21*	0	-4	-19	/
C[C@@H](NC(=O)C[C@H]1CC[C@@H](NS(=O)(=O)c2cccc(F)c2)[C@H](CO)O1)c1ccccc1	-1	-4	2	7	0	-1	/	/
COc1ccc(C#Cc2ccc([C@@H]3[C@@H](CO)N4CCCCN(C(=O)Nc5ccc(F)cc5)C[C@H]34)cc2)cc1	-1	-3	/	-48*	-1	/	/	?
CCn1c(-c2cc(-c3ccc(OC(C)C)cc3)nc3ccccc23)n[nH]c1=S	/	-15	1	-28*	0	/	/	?
C[C@H](CO)N1C[C@H](C)[C@H](CN(C)C(=O)Nc2cccc3ccccc23)Oc2ccc(NC(=O)Nc3ccc4c(c3)OCO4)cc2CC1=O	0	5	12	-3	0	3	/	/
O=C(Nc1ncccn1)c1ccc([N+](=O)[O-])o1	/	3	/	-18*	0	/	-7.4	?
COCC(=O)Nc1ccc2c(c1)C(=O)N(C)C[C@H](OC)[C@@H](C)CN(C)[C@@H](C)CO2	0	-3	-4	-1	/	6	/	/
COc1cc(CNCc2ccccn2)ccc1OCc1ccc(Cl)cc1	/	0	/	3	0	/	/	/
CC(=O)O[C@@H]1[C@H]2[C@@H](C[C@@H](C)[C@@H]3CCC(=O)[C@@]13C)OC(=O)[C@@H]2C	1	-4	3	17	0	-4	/	/
COC(=O)c1ccc2nc(-c3cccc(Br)c3)c(Cc3ccsc3)n2c1	-1	-2	-19	-34*	0	0	?	/
O=C(O)CCCN1C(=O)c2ccc(Oc3cccc([N+](=O)[O-])c3)cc2C1=O	0	1	3	8	0	-6	/	/
CN(CC(=O)Nc1cccc(F)c1)C(=O)Cn1c(=O)oc2ccccc21	/	1	14	-17*	0	-5	-4.9	-5
COc1ccc(OCc2cn(CC(=O)c3ccc(O)cc3)nn2)cc1	0	2	-2	2	1	5	/	/
C[C@@H]1CN([C@@H](C)CO)C(=O)c2cc(NC(=O)Nc3cccc4ccccc34)ccc2O[C@@H](C)CCCCO[C@H]1CN(C)C	0	-1	7	-1	0	/	-6.2	2.7
COc1ccc(CN(C)C[C@H]2Oc3ccc(NC(=O)NC(C)C)cc3C(=O)N([C@@H](C)CO)C[C@@H]2C)cc1	-4	-5	25	1	0	/	/	/
CCCNC(=O)N[C@@H]1C=C[C@@H](CC(=O)NC2CCC2)O[C@@H]1CO	0	-1	-2	5	0	-20	/	/
CO[C@@H]1CN(C)C(=O)c2ccc(NC(=O)c3nc4ccccc4s3)cc2OC[C@@H](C)N(Cc2ccncc2)C[C@@H]1C	0	2	2	-25*	0	7	/	?
SMILES	E-sel inducer	SIRT5 inh	C2C12 statin	Ecoli rRNA inh	FGF22 binding	FN deposition inh	AID977621	AID977628	others
COc1cccc(C(=O)Nc2cc(C)nn2-c2ccccc2)c1OC	0	-2	3	-34*	0	0	/	/	HepG2 tox=14
C[C@@H]1CN([C@@H](C)CO)C(=O)c2cc(C#CC3CCCCC3)cnc2O[C@H]1CN(C)C(=O)Nc1ccccc1	0	4	-2	1	0	1	/	/
CN(CC(=O)NCc1ccco1)CC(=O)Nc1cc(S(C)(=O)=O)ccc1Cl	/	-1	6	5	0	-4	/	/
COc1ccc(N(CCC(=O)O)S(=O)(=O)c2ccc(C)cc2C)cc1	1	-7	/	-17*	0	5	3.8	-9.3
COCC(=O)N(C)C[C@@H]1Oc2ncc(C#CC3(O)CCCC3)cc2C(=O)N([C@@H](C)CO)C[C@H]1C	-1	-1	-1	7	-1	-13	/	/
Cc1cccc(C)c1NC(=O)C1(C)CSCC(=O)N1CCOc1ccccc1 (stereo not given)	0	2	/	-22*	0	-1	-12	-18
COCC#Cc1cnc2c(c1)C(=O)N([C@@H](C)CO)C[C@@H](C)[C@@H](CN(C)C(=O)Cc1ccccc1)O2	0	-2	15	4	0	/	/	/
C[C@H](CO)N1C[C@H](C)[C@@H](CN(C)Cc2ccc(Cl)c(Cl)c2)Oc2c(NS(=O)(=O)c3ccc(Cl)cc3)cccc2C1=O	0	3	22	2	-1	/	/	/
CCC(=O)Nc1ccc2c(c1)C(=O)N(C)C[C@@H](OC)[C@H](C)CN(Cc1cncnc1)[C@@H](C)CO2	0	/	1	1	/	6	/	/
COC(=O)CNC(=O)COC(=O)c1ccc(Cl)nc1	8	1	-9	-19*	0	4	-8.5	-5.9
COC(=O)C(C)Sc1nc2c(cnn2-c2ccccc2)c(=O)[nH]1 (stereo not given)	/	-4	-18	-2	0	0	/	/
Cc1ccc(-c2c[n+](CC(=O)OCc3ccccc3)c3n2CCC3)cc1	/	7	-3	-14*	0	2	-20	-8.4
